According to paper PMC2702655 (Archives of biochemistry and biophysics, 2009):
Entries after “also recorded” stand apart in the source; their conditions may differ.

Tests used:
[1] = test system: eNOS; assay: eNOS oxygenase activity, L-[3H]citrulline formation; assay type: biochemical, human; settings: 50 nM eNOS, 1 μM calmodulin, 0.5 mM Ca2+, 10 μM L-arginine, 37 °C, 5 min, varied peptide concentrations
Summary of the method: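 Steady-state reaction in 25 mM Tris pH 7.5, 100 mM NaCl, 0.1 mM EGTA, 0.1 mM EDTA, 100 μM β-NADPH, 100 μM H4B and 1 μCi L-[3H]arginine tracer. Read-out was L-[3H]citrulline formed. Activity was normalized as percent of the rate without peptide. Mean ± standard deviation of triplicate experiments.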

[2] = test system: CaM mutant B1234Q; assay: Gel mobility-shift assay of peptide binding to CaM mutant B1234Q; design: species or system human; settings: CaM:peptide ratio 1:10, 100 μM Ca2+
Summary of the method: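 Calmodulin mutant with Glu→Gln at all four Ca2+ sites ([…]), expressed in E. coli BL21(DE3) and purified by heat treatment at 70°C, ammonium sulfate fractionation and gel filtration. Test peptide and mutant were incubated at a 1:10 CaM:peptide ratio for 1 h in 20 mM Tris pH 7.5 with 100 μM Ca2+. Samples ran on 18% nondenaturing, non-reducing PAGE with 100 μM free Ca2+ in gel buffers, then Coomassie staining.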

[3] = test system: CaM; assay: Intrinsic tryptophan fluorescence of peptides with CaM; assay type: binding, human; settings: 100 μM Ca2+; 5 μM peptide + 5 μM CaM, 20 mM Tris pH 7.5, excitation 290 nm
Summary of the method: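 Test peptides carry tryptophan. Each peptide (5 μM) was measured with or without 5 μM E. coli-expressed wild-type CaM in 20 mM Tris pH 7.5 containing 100 μM Ca2+, with 1 mM EGTA in place of Ca2+ as the low-Ca2+ condition. Intrinsic fluorescence was excited at 290 nm and emission scanned from 300 to 450 nm, 2-nm slits. Intensity and emission peak position were compared.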

[4] = test system: eNOS; assay: Ferricyanide reduction by eNOS; assay type: biochemical, human; settings: 10 μM peptide, with CaM
Summary of the method: (§1)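 Purified eNOS in Tris-HCl pH 7.5 with NaCl, 10% glycerol, NADPH and enzyme at 37 °C, with or without each peptide, and with or without CaM plus 100 μM CaCl2. Cytochrome c reduction used cytochrome c as electron acceptor. Ferricyanide reduction used the same mixture with ferricyanide in place of cytochrome c.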

[5] = test system: eNOS; assay: Cytochrome c reductase activity of eNOS; assay type: biochemical, human; settings: 10 μM peptide, with CaM
Summary of the method: as §1

Row | Substance | Effect on eNOS oxygenase activity (L-citrulline formation), in words [1] | Binding to B1234Q (disappearance of free B1234Q band) [2] | further results
1 | PKFPRVKNWEVGSITYDTLS [Peptide E0] | did not interfere with eNOS catalytic activity |  | 
2 | RRPKRREIPL^1KVLV^5KAV^8LFACML^14M [Peptide M2] |  | able to bind B1234Q; also recorded: binds B1234Q with the highest affinity | 
3 | TKQA^1WRNA^5PRC^8IG^10RIQW^14SNL [Peptide M1] |  | able to bind B1234Q | Increase in tryptophan fluorescence intensity induced by CaM [3]: 2 fold
4 | VTSRIRTQSF^1SLQERQL^8RGAVPW^14 [Peptide E5] | did not interfere with eNOS catalytic activity |  | 
5 | YNSSPRPEQHKSY^1KIRF^5NSI^8SCSDPL^14 [Peptide E3] | weak inhibition on citrulline formation |  | Inhibition of ferricyanide reduction [4]: no effect on electron transfer within reductase domain; Inhibition of cytochrome c reduction [5]: no effect on electron transfer within reductase domain
